We go through one compound from ChEMBL document CHEMBL4373718, “Germacrane Sesquiterpenoids as a New Type of Anticardiac Fibrosis Agent Targeting Transforming Growth Factor β Type I Receptor” (J Med Chem, 2019).

Experiment [1] concerns Rattus norvegicus. As to the kind of experiment: Antifibrotic activity in abdominal aortic constriction Sprague-Dawley rat model of cardiac fibrosis assessed as diastolic left ventricular posterior wall thickness at 10 mg/kg, ip administered once daily for 4 weeks measured post-last dose by echocardiography (reference value: 2.33 +/- 0.31 mm). In kind it is functional.
The test system of experiment [2] is Rattus norvegicus. The experiment can be described thus: Antifibrotic activity in abdominal aortic constriction Sprague-Dawley rat model of cardiac fibrosis assessed as systolic left ventricular internal diameter at 10 mg/kg, ip administered once daily for 4 weeks measured post-last dose by echocardiography (reference value: 3.99 +/- 0.41 mm). In kind it is functional.

For experiment [3], the system named is Rattus norvegicus. As to the kind of experiment: Antifibrotic activity in abdominal aortic constriction Sprague-Dawley rat model of cardiac fibrosis assessed as decrease in heart alpha-SMA level at 10 mg/kg, ip administered once daily for 4 weeks measured post-last dose by immunohistochemical analysis. In kind it is functional, organism-based. The essentials:
(§1)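 Male SD rats (200–250 g, n = 8/group) had the suprarenal abdominal aorta tied with 4-0 silk around a 21-G probe, which was then removed; sham rats had surgery without constriction. Dosing was ip daily for 4 weeks in saline with 0.5% DMSO and 5% Kolliphor HS 15. Ventricle slices were formalin-fixed, paraffin-embedded and cut into 4 µm sections. FN and α-SMA were read by immunohistochemistry and collagen by Masson's trichrome.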

The subject of experiment [4] is Rattus norvegicus. As to the kind of experiment: Antifibrotic activity in abdominal aortic constriction Sprague-Dawley rat model of cardiac fibrosis assessed as diastolic left ventricular anterior wall thickness at 10 mg/kg, ip administered once daily for 4 weeks measured post-last dose by echocardiography (reference value: 2.48 +/- 0.42 mm). In kind it is functional.

The target in experiment [5] is T1, TGF-beta receptor type-1 (Rattus norvegicus) (UniProt P80204).
T1 sequence (whole entry): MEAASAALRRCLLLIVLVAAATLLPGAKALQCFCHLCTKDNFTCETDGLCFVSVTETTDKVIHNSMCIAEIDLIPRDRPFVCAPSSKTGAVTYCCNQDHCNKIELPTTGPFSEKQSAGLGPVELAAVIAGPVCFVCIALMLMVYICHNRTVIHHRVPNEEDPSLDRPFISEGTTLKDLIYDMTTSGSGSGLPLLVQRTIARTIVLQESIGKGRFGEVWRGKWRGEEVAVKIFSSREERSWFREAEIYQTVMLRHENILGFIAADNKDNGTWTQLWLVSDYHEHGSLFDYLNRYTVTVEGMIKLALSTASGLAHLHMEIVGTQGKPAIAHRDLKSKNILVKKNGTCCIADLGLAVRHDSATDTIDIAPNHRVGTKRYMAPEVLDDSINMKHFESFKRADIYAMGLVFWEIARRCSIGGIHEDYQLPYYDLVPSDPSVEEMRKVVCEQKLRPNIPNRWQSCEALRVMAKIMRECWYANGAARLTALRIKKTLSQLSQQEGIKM
The experiment can be described thus: Inhibition of TGFbeta1 receptor in TGFbeta1-stimulated Sprague-Dawley rat cardiac fibroblasts assessed as reduction in fibronectin expression at 20 uM measured after 12 hrs by Western blot analysis. A digest of the protocol:
(§2)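 Primary adult male SD rat cardiac fibroblasts were used at passages 2–4, seeded at 3×10^5 per well. Cells were co-treated with compound and 10 ng/mL TGFβ1 for 12 h. Lysates (30 µg protein) were run on 10% SDS-PAGE, Western blotted for FN, α-SMA, collagen I and III, normalised to GAPDH and quantified by densitometry; N = 3 independent experiments.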
For orientation: A western blot detects proteins with antibodies after separation by electrophoresis.

Experiment [6] deals with Rattus norvegicus. The experiment can be described thus: Antifibrotic activity in abdominal aortic constriction Sprague-Dawley rat model of cardiac fibrosis assessed as diastolic left ventricular internal diameter at 10 mg/kg, ip administered once daily for 4 weeks measured post-last dose by echocardiography (reference value: 7.60 +/- 0.63 mm). In kind it is functional.

The test system of experiment [7] is Rattus norvegicus. As to the kind of experiment: Antifibrotic activity in abdominal aortic constriction Sprague-Dawley rat model of cardiac fibrosis assessed as systolic left ventricular posterior wall thickness at 10 mg/kg, ip administered once daily for 4 weeks measured post-last dose by echocardiography (reference value: 3.62 +/- 0.26 mm). Format: functional.

Experiment [8] deals with Rattus norvegicus. As to the kind of experiment: Antifibrotic activity in abdominal aortic constriction Sprague-Dawley rat model of cardiac fibrosis assessed as decrease in heart fibronectin level at 10 mg/kg, ip administered once daily for 4 weeks measured post-last dose by immunohistochemical analysis. In kind it is functional, organism-based. The essentials:
as §1

Experiment [9] relates to Rattus norvegicus. The experiment can be described thus: Antifibrotic activity in abdominal aortic constriction Sprague-Dawley rat model of cardiac fibrosis assessed as systolic left ventricular anterior wall thickness at 10 mg/kg, ip administered once daily for 4 weeks measured post-last dose by echocardiography (reference value: 3.92 +/- 0.42 mm). Format: functional.

In experiment [10] the test system is Rattus norvegicus. As to the kind of experiment: Antifibrotic activity in abdominal aortic constriction Sprague-Dawley rat model of cardiac fibrosis assessed as fractional shortening at 10 mg/kg, ip administered once daily for 4 weeks measured post-last dose by echocardiography (reference value: 48.17 +/- 4.69%). In kind it is functional.
Experiment [11] addresses T1, TGF-beta receptor type-1 (Rattus norvegicus). The experiment can be described thus: Inhibition of TGFbeta1 receptor in TGFbeta1-stimulated Sprague-Dawley rat cardiac fibroblasts assessed as reduction in alpha-SMA expression at 20 uM measured after 12 hrs by Western blot analysis. The essentials: as §2
For experiment [12] the target is unchanged. As to the kind of experiment: Inhibition of TGFbeta1 receptor in TGFbeta1-stimulated Sprague-Dawley rat cardiac fibroblasts assessed as reduction in collagen 3 expression at 20 uM measured after 12 hrs by Western blot analysis. The essentials:
as §2

In experiment [13] the test system is Rattus norvegicus. The experiment can be described thus: Antifibrotic activity in abdominal aortic constriction Sprague-Dawley rat model of cardiac fibrosis assessed as ejection fraction at 10 mg/kg, ip administered once daily for 4 weeks measured post-last dose by echocardiography (reference value: 79.59 +/- 3.13%). Format: functional.
The test system of experiment [14] is Rattus norvegicus. As to the kind of experiment: Antifibrotic activity in abdominal aortic constriction Sprague-Dawley rat model of cardiac fibrosis assessed as decrease in heart collagen level at 10 mg/kg, ip administered once daily for 4 weeks measured post-last dose by Masson's trichrome staining-based histological analysis. Format: functional, organism-based. The essentials: as §1

Experiment [15] concerns the target T1, TGF-beta receptor type-1 (Rattus norvegicus). The experiment can be described thus: Inhibition of TGFbeta1 receptor in TGFbeta1-stimulated Sprague-Dawley rat cardiac fibroblasts assessed as reduction in collagen 1 expression at 20 uM measured after 12 hrs by Western blot analysis. A digest of the protocol:
as §2

Active and inactive are the calls of the source. No cut-off for these calls is given here.

Regarding `COC(=O)C1=C(C)NC(C)=C(C(=O)OC)C1c1ccccc1[N+](=O)[O-]` [NIFEDIPINE], the Activity with Rattus norvegicus [1] was found to be 1.97 mm; with Rattus norvegicus [2], 4.69 mm; in the experiment with Rattus norvegicus [4], 2.02 mm; with Rattus norvegicus [6] it was 8.32 mm; with Rattus norvegicus [7], 3.19 mm; in the experiment with Rattus norvegicus [9] it was 3.23 mm. For the same compound, the Activity was found to be 42.79% in the experiment with Rattus norvegicus [10] and 72.6% with Rattus norvegicus [13]. In addition, the result with Rattus norvegicus [3], in the experiment with Rattus norvegicus [8] and with Rattus norvegicus [14] was Active. Besides, the inhibition result in [5], in [11], in [12] and in [15] was “Active” throughout.
